Test results published in ChEMBL document CHEMBL1122458, “beta-Carbolines as benzodiazepine receptor ligands. 1. Synthesis and benzodiazepine receptor interaction of esters of beta-carboline-3-carboxylic acid” (J Med Chem, 1983).

How the values were obtained:
[1] = molecular target: GABA-A receptor; anion channel; experiment: Concentration that inhibits specific [3H]flunitrazepam binding to benzodiazepine receptor in bovine brain
Outline: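 Bovine cortex (frozen, -20 °C) homogenized in 50 mM Tris-HCl pH 7.4, spun 48000g 10 min, pellet resuspended; incubated 45 min with 0.2 nM [3H]flunitrazepam (final) and displacers. Rapid filtration over GF-B filters, three ice-cold washes, scintillation counting. Nonspecific binding with 10 µM diazepam. IC50 by log probit analysis, four to six concentrations, each in triplicate.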

[2] = molecular target: GABA-A receptor; anion channel (Mus musculus) (UniProt Q8BHJ7+P26048+Q8QZW7+P50571+Q9R0Y8+P22723+A2AMW3+P62812+Q9JLF1+P26049+P22933+Q9D6F4+P63080+P27681+P16305); experiment: In vivo inhibition of specific [3H]flunitrazepam binding in mouse brain 10 minute after iv administration of 15 uM/Kg; assay type: organism-based
Outline: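 Mouse brain ex vivo: specific [3H]flunitrazepam binding measured 10 min after iv dosing at 15 µmol/kg; reported as percent inhibition of specific binding, mean ± SEM of four determinations.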

SMILES	IC50 [1]	inhibition [2]
O=C(O)c1cc2c3ccccc3nc-2c[nH]1	7200 nM	
CCCCOC(=O)c1cc2c(cn1)[nH]c1ccccc12	29 nM	54.9%
O=C(OCCF)c1cc2c3ccccc3nc-2c[nH]1	27 nM	55.3%
CCCCOC(=O)C1Cc2c([nH]c3ccccc23)CN1 (stereo unspecified)	4800 nM	
CCCOC(=O)c1cc2c(cn1)[nH]c1ccccc12	4.6 nM	62.7%
O=C(OCc1cccnc1)c1cc2c3ccccc3nc-2c[nH]1	34 nM	49.4%
O=C(OCc1ccccc1)C1Cc2c([nH]c3ccccc23)CN1 (stereo unspecified)	2700 nM	
COC(=O)c1cc2c(cn1)[nH]c1ccccc12 [BETA-CCM]	2.5 nM	51.2%
O=C(OCc1ccccc1)c1cc2c3ccccc3nc-2c[nH]1	21 nM	38.4%
CN(C)CCOC(=O)c1cc2c3ccccc3nc-2c[nH]1	330 nM	13.4%
O=C(OCCCl)c1cc2c3ccccc3nc-2c[nH]1	22 nM	89%
[2H]C([2H])([2H])OC(=O)c1cc2c(cn1)[nH]c1ccccc12	5.3 nM	
COC(=O)C1Cc2c([nH]c3ccccc23)CN1 (stereo unspecified)	250 nM	6.1%
CCOC(=O)C1Cc2c([nH]c3ccccc23)CN1 (stereo unspecified)	6000 nM	
O=C(O)C1Cc2c([nH]c3ccccc23)CN1 (stereo unspecified)	22000 nM	
CCCOC(=O)C1Cc2c([nH]c3ccccc23)CN1 (stereo unspecified)	4400 nM	
N#CCCOC(=O)c1cc2c3ccccc3nc-2c[nH]1	27 nM	44.4%
CCOC(=O)c1cc2c(cn1)[nH]c1ccccc12	1.4 nM	61.7%
COCCOC(=O)c1cc2c3ccccc3nc-2c[nH]1	145 nM	34.6%
